Screening data deposited in PubChem BioAssay by several laboratories.
Mot1-301 SUMO = yeast Mot1-301 growth rescue at high temperature, primary screen, SUMOylation pathway inhibitor project, S. cerevisiae, ATP luminescence, 38.5C. growth rescue, % at 18.8 µM. S. cerevisiae Mot1-301 growth rescue; percent above DMSO median, 100 means doubled. AID 2716, 2010. 1% of 320,000 active;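 active = every valid replicate shows activation above 250% relative to neutral control wells; inactive = the rest, any valid replicate at or below 250%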;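 also: OY570 slx delta 5 strain wells were the positive control but not used for scaling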
rRNA inh HTS = reduced GFP signal of wild-type E. coli, primary screen, bacterial rRNA inhibitor project, GFP/RFP fluorescence, OD600, single point | E. coli WT GFP vs humanized-ribosome RFP mutants, 24 h; hits give low values; DMSO median 0, no signal -100 | GFP signal change (wild-type ribosome), % (no concentration beside the values) | 1.6% of 350,000 active | AID 720706, 2013;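 active = significant combined selectivity score with lowered wild-type GFP, culture density cut under 30%, mutant RFP and density less affected; inactive = any of these conditions unmet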
Yeast superoxide = reduction of superoxide in aged yeast, primary screen, HTS. S. cerevisiae aged cells, superoxide DHE fluorescence; hits give low values. superoxide response (% of plate mean), % at 10 µM. 0.18% of 330,000 active;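 active = superoxide response under a set limit, about three screen SD below normal, cut at about 65% in these data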;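 also: yeast aged for seven days with compound at 30 °C before DHE staining; 100% = average MFI of all compound-treated wells on the plate with controls excluded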
PglD DTNB = C. jejuni PglD acetyltransferase inhibitors, primary screen, biochemical, DTNB colorimetric, single point | UDP-N-acetylbacillosamine N-acetyltransferase PglD (Campylobacter jejuni) | purified PglD enzyme, DTNB colorimetric CoA detection | inhibition, % at 12.5 µM | 0.098% of 360,000 active | AID 602405, 2012; in the data active = inhibition above about 16%, passing the limit was not always enough
Cneo AK release = Cryptococcus neoformans cell lysis inducers, primary screen, AK release luminescence, single concentration; 0.2% of 360,000 active; C. neoformans lysis, adenylate kinase release luminescence, 4 h; normalised: neutral wells 0, clomiphene wells 100; lysis activity, % at 15 µM; AID 651654, 2012;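 active = mean lysis activity across replicates of at least 80%, whatever share of replicates individually reach that level; inactive = mean lysis activity below 80%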
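read-out = cell lysis signal | test system = log-phase Cryptococcus neoformans yeast cells | input = cells at 5 × 10^6 per mL | medium = fresh YPD growth medium | signal = luminescent adenylate kinase detection reagent | timing = 4 h at 37 °C static, read 1 h later | dosing = single dose | controls = Clomiphene as positive lysis control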
* = called active by the depositor; · = no result shown. The list is not random: actives were taken first. Their share in the collection is about 2.2%.

SMILES | Mot1-301 SUMO | rRNA inh HTS | Yeast superoxide | PglD DTNB | Cneo AK release
CO[C@H]1CN(C)C(=O)c2cc(NC(=O)C3CCC3)ccc2OC[C@@H](C)N(C(=O)NC(C)C)C[C@H]1C | · | -1 | · | 2 | -7
Cc1cc(NC(=O)CSc2nc3ccsc3c(=O)n2CCCC(=O)NCCc2ccccc2)no1 | 771* | 12 | 102 | · | ·
Cc1cccc(CN(C)C[C@@H]2Oc3ncc(-c4cc5ccccc5o4)cc3C(=O)N([C@H](C)CO)C[C@@H]2C)c1 | · | -33 | · | -1 | 20
C[C@H](CO)N1C[C@H](C)[C@@H](CN(C)C(=O)c2ccncc2)OCCCC[C@H](C)Oc2ccc(NC(=O)NC3CCCCC3)cc2C1=O | · | -2 | · | 1 | 3
COc1cc(/C=N/NS(=O)(=O)c2ccc(C)cc2)ccc1OCc1ccc(C(=O)O)cc1 | -3 | · | 102 | · | ·
C[C@H](NC(=O)[C@H]1[C@H](CO)[C@H]2Cn3c(ccc(-c4ccncc4)c3=O)[C@@H]1N2C)c1ccccc1 | · | 2 | · | -3 | -2
CC(=O)c1ccc(Nc2c3c(nc4ccccc24)CCCC3)cc1 | 176 | -35* | 88 | · | ·
CSc1ccccc1NC(=O)C1CC(c2c(F)cccc2Cl)=NO1 (stereo not given) | 182 | -25* | 99 | -2 | 1
Cc1nnsc1-c1onc(C)c1C(=O)Nc1cc(Cl)cc(Cl)c1 | 114 | -33 | 106 | · | ·
CNc1snc(C)c1C(=O)OC(C)C(=O)c1ccc(F)cc1 (stereo not given) | -11 | -24* | 135 | -6 | -1
Cc1noc(C)c1NC(=O)N[C@@H]1CC[C@@H](CC(=O)NCCCN(C)C)O[C@@H]1CO | · | 0 | · | -2 | -1
COc1ccccc1CNCC(=O)Nc1cc(S(=O)(=O)N2CCCCC2)ccc1C | · | -5 | 99 | 3 | 2
CCN1Cc2cc(C(=O)NCCN3CCCC3)nc(-c3cccc(C4=CCCC4)c3)c2[C@H]1CCO | · | 2 | · | · | ·
CCC/C(=C1/c2ccccc2C(=O)N1c1ccccc1)c1ccc(C=O)o1 | · | -24* | · | · | ·
COc1cccc(OCCNS(=O)(=O)c2ccccc2[N+](=O)[O-])c1 | -2 | -22* | 121 | 5 | -1
C[C@H](CO)N1C[C@H](C)[C@H](CN(C)CC2CCCCC2)Oc2c(NS(C)(=O)=O)cccc2C1=O | · | 7 | · | -3 | 91*
CSc1cccc(NC(=S)N(CCN(C)C)C(C)c2ccccn2)c1 (stereo not given) | 103 | -20 | 118 | 14 | 1
Cc1cccc(NC(=O)c2sc3nc(-c4ccc(F)cc4)cn3c2C)n1 | -3 | · | 108 | -9 | -1
CCCNC(=O)N1[C@H](CO)[C@@H]2c3ccccc3N(C(=O)c3ccc(F)cc3)C[C@@H]21 | · | 5 | · | 2 | -3
CCCc1cc(C(=O)Nc2cccc3ccccc23)n(C)n1 | 16 | -30* | 95 | 5 | 0
C[C@@H]1CCCCO[C@@H](CN(C)Cc2ccc(Cl)c(Cl)c2)[C@@H](C)CN([C@H](C)CO)C(=O)c2cc(NC(=O)NC3CCCCC3)ccc2O1 | · | 4 | · | 1 | 53
C[C@@H]1CN([C@@H](C)CO)C(=O)c2cccc(NC(=O)Nc3ccccc3)c2O[C@H]1CN(C)S(=O)(=O)c1cn(C)cn1 | · | 2 | · | 3 | 97*
C[C@H]1CN([C@@H](C)CO)C(=O)Cc2cc(NC(=O)Nc3ccccc3)ccc2O[C@H]1CN(C)C(=O)Nc1ccc2c(c1)OCO2 | · | 2 | · | 0 | 102*
c1ccc(CNc2nc(N3CCN(Cc4ccccc4)CC3)nc3ccccc23)cc1 | -27 | -43* | 90 | -1 | 15
CC1CCCN(S(=O)(=O)c2ccc(Br)s2)C1 (stereo not given) | -10 | -41 | 85 | 1 | -5
SMILES | Mot1-301 SUMO | rRNA inh HTS | Yeast superoxide | PglD DTNB | Cneo AK release
Cn1nnnc1SCc1nc2scc(-c3ccccc3)c2c(=O)[nH]1 | -5 | -14 | 86 | 3 | -1
Cc1cc(NC(=O)c2ccc([N+](=O)[O-])o2)ccc1NC(=O)c1ccco1 | · | · | · | 17 | 74
COc1ccccc1-c1nc2c3ccccc3nc(=S)n2[nH]1 | 3 | -27* | 94 | 0 | 1
CCOC(=O)CSC1=C(C#N)C(c2sccc2C)C(C(C)=O)=C(C)N1 (stereo not given) | -4 | -40* | 90 | · | ·
Cc1ccc(S(=O)(=O)N2CCOCC2)cc1NC(=O)COC(=O)c1cccc(Cl)c1Cl | · | -32* | · | -4 | -1
COc1ccc(-c2ccc3c(c2)C2CC3CCN2C(=O)C(C)(C)C)cc1 (stereo not given) | · | -30* | · | · | -2
C[C@H]1CN([C@@H](C)CO)C(=O)c2cccc(NC(=O)c3ccncc3)c2O[C@@H]1CN(C)S(=O)(=O)c1ccc(Cl)cc1 | · | -3 | · | -1 | 0
Cc1noc(C)c1S(=O)(=O)Nc1ccc2c(c1)C(=O)N([C@H](C)CO)C[C@H](C)[C@@H](CN(C)S(=O)(=O)c1ccc(Cl)cc1)O2 | · | 4 | · | 6 | 0
O=[N+]([O-])c1ccc(C[n+]2cc(-c3ccccc3)n3c2CCCCC3)cc1 | 1 | 12 | 104 | · | ·
Cc1ccc(-c2csc3ncnc(OCC(=O)NC(=O)NCc4ccco4)c23)cc1 | -6 | -29* | 106 | 9 | 0
CC(=O)c1sc(NC(=O)c2cc(-c3ccccc3)nn2-c2ccccc2)nc1C | -4 | 17 | 94 | -7 | 81*
COCC(=O)Nc1ccc2c(c1)C(=O)N(C)C[C@H](OC)[C@H](C)CN(C(=O)c1cnccn1)[C@H](C)CO2 | · | 1 | · | 0 | 46
CCCCSc1nc(N)c(C#N)c(-c2cccs2)c1C#N | 6 | -31* | 138 | -3 | -2
CC(C)CC#Cc1ccc2c(c1)O[C@@H](CN(C)C(=O)Cc1ccccn1)[C@@H](C)CN([C@H](C)CO)S2(=O)=O | · | -3 | · | -3 | -2
COc1ccc(N2CCN(C(=O)c3ccccc3)CC2)c([N+](=O)[O-])c1 | 10 | -23* | 100 | 8 | 2
COC(=O)c1ccccc1N=Nc1c(C)noc1C | 6 | -28* | 106 | · | ·
O=[N+]([O-])c1cc(-c2nnc(N3CCOCC3)c3ccccc23)ccc1N1CCOCC1 | 24 | -35* | 104 | · | ·
CCCNC(=O)N(C)C[C@@H]1Oc2ncc(C#CCc3ccccc3)cc2C(=O)N([C@@H](C)CO)C[C@@H]1C | · | 3 | · | -1 | 97*
CCC(C)NC(=O)c1cn(CC)c2cc(N3CCN(C)CC3)c(F)cc2c1=O (stereo not given) | 1 | -44 | 113 | -3 | 0
Cc1cc(C)n2cc(CSc3ccc(Cl)cc3)nc2n1 | 1 | -25* | 98 | 2 | 0
